Measurements of several laboratories.
Lines come from different studies, so protocols differ.
SLC47A2: Multidrug and toxin extrusion protein 2 (SLC47A2, Homo sapiens, UniProt Q86VL8)
ABCB1: ATP-dependent translocase ABCB1 (ABCB1, Homo sapiens, UniProt P08183)

O=C(O)CSc1nnc(Br)n1-c1ccc(C2CC2)c2ccccc12 — inhibition (SLC47A2; transporter uptake, inhibitor; HEK293; 10 µM, 2 min): -16%
CC1(C)CCC2(CC1)N[C@@H](C(=O)N[C@@H]1CC[C@@H](C(N)=O)OC1)[C@H](c1ccnc(Cl)c1F)[C@]21C(=O)Nc2cc(Cl)ccc21 — efflux ratio (ABCB1; Caco-2; 3 µM, 2 h): 14.1
CN/C(=N/CCSCc1nc[nH]c1C)NC#N — inhibition (SLC47A2; transporter uptake, inhibitor; HEK293; 100 µM, 2 min): 76%
C=C[C@H]1C[N@@]2CC[C@H]1C[C@@H]2[C@@H](O)c1ccnc2ccc(OC)cc12 — Papp B→A (ABCB1; MDCK-MDR1; 5 µM): 40.6 ×10⁻⁶ cm/s
CN(C(=O)n1cnc(-c2ccc[n+]([O-])c2)c1)C1CCCCC1 — inhibition (SLC47A2; transporter uptake, inhibitor; MDCK-II; 0.3 µg/mL): 12%
C[C@]12CCCN1CC1=NNC(=O)c3cc(F)cc4[nH]c2c1c34 — Papp B→A (ABCB1; MDCK-MDR1; 10 µM): 41.2 ×10⁻⁶ cm/s
C[C@H]1O[C@@H](O[C@H]2[C@@H](O)C[C@H](O[C@H]3[C@@H](O)C[C@H](O[C@H]4CC[C@@]5(C)[C@H](CC[C@@H]6[C@@H]5C[C@@H](O)[C@]5(C)[C@@H](C7=CC(=O)OC7)CC[C@]65O)C4)O[C@@H]3C)O[C@@H]2C)C[C@H](O)[C@@H]1O — half-life (ABCB1; human, plasma; oral, 0.5 mg): 2550 min
COCCc1ccc(OCC(O)CNC(C)C)cc1 (stereo not shown) — efflux ratio (ABCB1; MDCK-MDR1; 5 µM): 0.981
Cc1cc(Nc2ncnc3ccc(NC4=NC(C)(C)CO4)cc23)ccc1Oc1ccn2ncnc2c1 — efflux ratio (ABCB1; MDCK-MDR1, Caco-2; 1 µM, 1 h, pH 7.4): 9.48
Nc1nc(NC2CC2)c2ncn([C@H]3C=C[C@@H](CO)C3)c2n1 — IC50 (SLC47A2; transporter uptake, inhibitor): > 500 µM
